According to ChEMBL document CHEMBL1138183, “Design, synthesis, and biological evaluation of isoquinoline-1,3,4-trione derivatives as potent caspase-3 inhibitors” (J Med Chem, 2006):
The source made the active and inactive calls. The calls are words filed in the database; no cut-off is given here. Peptide text beside a SMILES is read from it. * marks the point of attachment. Cbz = O=C(OCc1ccccc1)*; CH2F = FC*

Experiments:
Caspase-3 (Homo sapiens) = target: T1, Caspase-3 (Homo sapiens) (UniProt P42574); assay: Inhibition of caspase3 activity in camptothecin-induced apoptotic Jurkat T cells at 2 uM; assay type: functional, cell-based
T1 sequence (whole entry): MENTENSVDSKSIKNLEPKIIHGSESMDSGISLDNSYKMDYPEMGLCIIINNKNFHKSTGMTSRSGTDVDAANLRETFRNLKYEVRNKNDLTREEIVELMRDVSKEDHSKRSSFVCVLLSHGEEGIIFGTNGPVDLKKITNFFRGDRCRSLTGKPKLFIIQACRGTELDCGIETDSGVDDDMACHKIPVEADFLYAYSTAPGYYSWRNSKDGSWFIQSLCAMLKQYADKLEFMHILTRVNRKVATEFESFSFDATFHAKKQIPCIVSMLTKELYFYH
Outline: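 Jurkat cells (1 × 10⁵ cells/mL) preincubated 30 min at 37 °C, given inhibitor for 2 h, then 2 µM camptothecin for 4 h. Lysed by freeze–thaw cycles, spun at 12000g. Lysate assayed with 100 µM Ac-DEVD-AMC in HEPES pH 7.0, sucrose, CHAPS and DTT. AMC fluorescence (ex 360/em 460 nm) read 20 min at room temperature, normalised to Bradford protein.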

Calpain 1 = Calpain 1 (Homo sapiens, UniProt P07384); assay: Inhibition of calpain1; assay type: protein-complex assay
Calpain 1, sequence (P04632 whole entry): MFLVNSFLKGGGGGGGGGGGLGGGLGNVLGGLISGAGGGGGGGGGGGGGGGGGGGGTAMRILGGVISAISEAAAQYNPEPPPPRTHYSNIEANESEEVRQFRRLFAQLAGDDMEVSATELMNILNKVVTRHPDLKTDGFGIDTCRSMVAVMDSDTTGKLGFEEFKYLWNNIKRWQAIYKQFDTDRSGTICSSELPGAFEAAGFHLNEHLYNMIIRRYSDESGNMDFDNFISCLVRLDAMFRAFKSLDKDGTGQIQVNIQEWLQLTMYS
Calpain 1, sequence (P07384 whole entry): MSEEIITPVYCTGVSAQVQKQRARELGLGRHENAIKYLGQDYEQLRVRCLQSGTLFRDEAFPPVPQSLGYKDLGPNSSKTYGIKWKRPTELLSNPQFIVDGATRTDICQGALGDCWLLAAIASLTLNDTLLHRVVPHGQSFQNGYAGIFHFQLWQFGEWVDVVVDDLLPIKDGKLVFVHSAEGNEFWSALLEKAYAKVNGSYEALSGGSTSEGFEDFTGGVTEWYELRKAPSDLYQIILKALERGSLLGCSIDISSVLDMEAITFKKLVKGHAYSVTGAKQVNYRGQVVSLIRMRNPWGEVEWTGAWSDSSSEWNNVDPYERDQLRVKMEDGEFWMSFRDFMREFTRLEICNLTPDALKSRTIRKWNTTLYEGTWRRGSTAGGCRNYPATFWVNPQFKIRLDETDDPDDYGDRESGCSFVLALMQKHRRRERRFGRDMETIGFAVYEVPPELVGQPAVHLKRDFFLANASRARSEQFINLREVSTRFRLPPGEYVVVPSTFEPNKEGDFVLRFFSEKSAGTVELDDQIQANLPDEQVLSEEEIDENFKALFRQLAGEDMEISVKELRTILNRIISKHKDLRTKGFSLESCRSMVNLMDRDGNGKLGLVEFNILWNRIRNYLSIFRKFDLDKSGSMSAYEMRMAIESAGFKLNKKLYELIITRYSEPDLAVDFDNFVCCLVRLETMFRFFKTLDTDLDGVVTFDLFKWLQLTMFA
Outline: (§1)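 Enzymes (caspases 2, 6 and 7; proteasome, trypsin, thrombin, papain, calpain-I) preincubated with inhibitor 30 min in their own buffer at optimal pH. Substrates at 10–100 µM, assayed at 35 °C. pNA release followed at 405 nm for 1–3 min; initial hydrolysis rate taken.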

Trypsin = Trypsin (Homo sapiens, UniProt P07477+P07478+P35030); assay: Inhibition of trypsin; assay type: protein assay; outline: as §1
Caspase-8 = Caspase-8 (Homo sapiens, UniProt Q14790); assay: Inhibition of caspase8
Caspase-8, sequence (Q14790 217-374 limits assumed): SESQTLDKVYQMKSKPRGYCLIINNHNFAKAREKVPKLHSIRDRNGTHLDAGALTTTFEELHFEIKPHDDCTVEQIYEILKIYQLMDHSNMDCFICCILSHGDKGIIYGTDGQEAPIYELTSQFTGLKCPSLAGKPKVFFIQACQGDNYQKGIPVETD
Caspase-8, sequence (Q14790 385-479 limits assumed): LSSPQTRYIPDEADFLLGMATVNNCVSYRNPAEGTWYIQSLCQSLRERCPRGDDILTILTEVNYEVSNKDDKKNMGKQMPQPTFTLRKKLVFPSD

Caspase-3 = target: T2, Caspase-3 (Homo sapiens, UniProt P42574); assay: Inhibition of caspase3
T2 sequence (P42574 whole entry): T1 sequence (whole entry)

Caspase-6 = target: T3, Caspase-6 (Homo sapiens, UniProt P55212); assay: Inhibition of caspase6; outline: as §1
T3 sequence (P55212 whole entry): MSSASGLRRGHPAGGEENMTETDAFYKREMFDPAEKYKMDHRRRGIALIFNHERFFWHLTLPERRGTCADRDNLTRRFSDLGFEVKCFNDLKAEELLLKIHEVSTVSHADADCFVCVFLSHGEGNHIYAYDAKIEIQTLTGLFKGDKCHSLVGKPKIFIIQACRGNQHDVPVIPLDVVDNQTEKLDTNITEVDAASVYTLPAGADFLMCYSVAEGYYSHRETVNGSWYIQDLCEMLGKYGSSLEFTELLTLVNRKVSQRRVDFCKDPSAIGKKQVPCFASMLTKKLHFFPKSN

Papain = target: T4, Papain (Carica papaya, UniProt P00784); assay: Inhibition of papain; outline: as §1
T4 sequence (P00784 whole entry): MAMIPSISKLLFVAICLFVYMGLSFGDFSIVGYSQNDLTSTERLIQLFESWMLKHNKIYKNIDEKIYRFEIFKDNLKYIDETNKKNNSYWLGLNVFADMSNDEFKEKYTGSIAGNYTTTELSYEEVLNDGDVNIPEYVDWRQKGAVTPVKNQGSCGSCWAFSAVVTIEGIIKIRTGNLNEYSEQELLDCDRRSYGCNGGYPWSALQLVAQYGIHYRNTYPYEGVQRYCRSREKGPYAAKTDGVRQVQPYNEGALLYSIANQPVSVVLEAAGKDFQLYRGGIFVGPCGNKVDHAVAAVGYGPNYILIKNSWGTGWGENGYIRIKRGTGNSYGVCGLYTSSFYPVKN

Prothrombin = Prothrombin (Homo sapiens, UniProt P00734); assay: Inhibition of thrombin; outline: as §1
Caspase-2 = target: T5, Caspase-2 (Homo sapiens, UniProt P42575); assay: Inhibition of caspase2; outline: as §1
T5 sequence (P42575 whole entry): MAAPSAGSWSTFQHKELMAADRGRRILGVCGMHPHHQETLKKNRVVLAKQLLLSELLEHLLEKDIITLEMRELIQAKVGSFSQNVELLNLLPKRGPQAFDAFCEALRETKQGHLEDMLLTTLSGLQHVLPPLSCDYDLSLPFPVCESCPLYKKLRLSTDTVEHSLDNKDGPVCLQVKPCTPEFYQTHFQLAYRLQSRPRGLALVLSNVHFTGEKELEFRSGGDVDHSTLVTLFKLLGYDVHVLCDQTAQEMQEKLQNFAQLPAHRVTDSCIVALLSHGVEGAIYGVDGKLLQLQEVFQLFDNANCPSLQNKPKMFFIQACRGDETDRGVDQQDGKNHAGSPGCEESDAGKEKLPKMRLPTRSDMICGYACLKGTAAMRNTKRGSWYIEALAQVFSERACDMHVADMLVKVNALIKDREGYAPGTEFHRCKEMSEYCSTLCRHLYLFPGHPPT

Proteasome = assay: Inhibition of proteasome; assay type: subcellular; outline: as §1
Caspase-7 = target: T6, Caspase-7 (Homo sapiens, UniProt P55210); assay: Inhibition of caspase7; outline: as §1
T6 sequence (P55210 whole entry): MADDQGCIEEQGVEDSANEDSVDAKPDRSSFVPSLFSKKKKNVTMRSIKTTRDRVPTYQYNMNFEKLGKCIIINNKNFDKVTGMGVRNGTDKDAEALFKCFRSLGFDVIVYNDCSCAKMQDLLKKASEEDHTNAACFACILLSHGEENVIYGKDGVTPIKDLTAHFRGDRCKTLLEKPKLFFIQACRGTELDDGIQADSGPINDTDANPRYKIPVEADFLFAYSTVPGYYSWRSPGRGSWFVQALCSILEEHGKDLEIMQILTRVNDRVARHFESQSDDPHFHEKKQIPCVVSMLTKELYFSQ

Rattus norvegicus = assay: Decrease in infarct volume of ischemic damage in transient MCA occlusion model of Sprague-Dawley rat at 1 mg/kg, sc; assay type: functional
Outline: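 Male Sprague-Dawley rats (200–240 g); transient MCA occlusion for 1.5 h. Drug in DMSO given sc at 0.5 mL/kg, 5 min after occlusion start. Sacrifice at 24 h; 2 mm coronal slices stained with TTC. Infarct volume corrected by indirect method (contralateral minus intact ipsilateral area); n=8 per group, mean ± SE vs saline-treated animals, one-way ANOVA with Dunnett's test.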

| Compound | Activity (Caspase-3 (Homo sapiens)) [RFU/µg/min] | IC50 (Calpain 1) [nM] | IC50 (Trypsin) [nM] | IC50 (Caspase-8) [nM] | IC50 (Caspase-3) [nM] | IC50 (Caspase-6) [nM] | IC50 (Papain) [nM] | IC50 (Prothrombin) [nM] | IC50 (Caspase-2) [nM] | IC50 (Proteasome) [nM] | IC50 (Caspase-7) [nM] | Activity (Rattus norvegicus) | Activity (Rattus norvegicus; route subcutaneous) [%] |
| --- | --- | --- | --- | --- | --- | --- | --- | --- | --- | --- | --- | --- | --- |
| CC(C)[C@H](NC(=O)OCc1ccccc1)C(=O)N[C@@H](C)C(=O)N[C@@H](CC(=O)O)C(=O)CF (Cbz-Val-Ala-Asp-CH2F) | 3.6 | – | – | – | – | – | – | – | – | – | – | – | – |
| CC(=O)N[C@@H](CC(=O)O)C(=O)N[C@@H](CCC(=O)O)C(=O)N[C@H](C(=O)N[C@H](C=O)CC(=O)O)C(C)C | 3.4 | – | – | – | – | – | – | – | – | – | – | – | – |
| O=C1NC(=O)c2cc(NC(=O)c3ccc([N+](=O)[O-])cc3)ccc2C1=O | – | > 5000 | > 5000 | 24700 | 1380 | 2850 | > 5000 | > 5000 | 5670 | > 5000 | 2710 | – | – |
| COc1ccccc1NC(=O)CCC(=O)Nc1ccc2c(c1)C(=O)C(=O)NC2=O | – | > 5000 | > 5000 | 835 | 113 | 137 | > 5000 | > 5000 | 537 | > 5000 | 218 | – | 77 |

Further lines, with some results ahead:

| Activity (Caspase-3 (Homo sapiens)) [RFU/µg/min] | IC50 (Calpain 1) [nM] | IC50 (Trypsin) [nM] | IC50 (Caspase-8) [nM] | IC50 (Caspase-3) [nM] | IC50 (Caspase-6) [nM] | IC50 (Papain) [nM] | IC50 (Prothrombin) [nM] | IC50 (Caspase-2) [nM] | IC50 (Proteasome) [nM] | IC50 (Caspase-7) [nM] | Compound | Activity (Rattus norvegicus) | Activity (Rattus norvegicus; route subcutaneous) [%] |
| --- | --- | --- | --- | --- | --- | --- | --- | --- | --- | --- | --- | --- | --- |
| – | > 5000 | > 5000 | 1120 | 68 | 201 | > 5000 | > 5000 | 859 | > 5000 | 136 | O=C(O)CCC(=O)Nc1ccc2c(c1)C(=O)C(=O)NC2=O | – | – |
| – | > 5000 | > 5000 | 425 | 40 | 216 | > 5000 | > 5000 | 233 | > 5000 | 63 | CC(=O)OC(C(=O)Nc1cccc2c1C(=O)C(=O)NC2=O)c1ccccc1 (configuration not stated) | – | – |
| – | > 5000 | > 5000 | – | – | 474 | > 5000 | > 5000 | 1530 | > 5000 | 386 | O=C1NC(=O)c2ccccc2C1=O | inactive | – |
| – | > 5000 | > 5000 | 288 | 25 | 124 | > 5000 | > 5000 | 231 | > 5000 | 64 | O=C(CCC(=O)N1CCCCC1)Nc1ccc2c(c1)C(=O)C(=O)NC2=O | – | – |
| – | > 5000 | > 5000 | 575 | 83 | 283 | > 5000 | > 5000 | 530 | > 5000 | 139 | O=C(CCCl)Nc1ccc2c(c1)C(=O)C(=O)NC2=O | – | – |
